From PubChem
Rows were chosen to be rich in hits. Some 1.9% of all compounds tested hit in one or more screens of this group.
CHRM5 agonist = human M5 muscarinic receptor agonists, primary screen, CHO-K1 cells, Fluo-8 calcium fluorescence; Muscarinic acetylcholine receptor M5 (Homo sapiens), P08912; CHO-K1 hM5 cells; 0% DMSO wells, 100% maximal acetylcholine response; activation, % at 3 µM; actives 0.19% (n = 360,000); AID 624037, 2012;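 active = activation above the run's mean over test compounds plus 3 SD, cut at about 23% in these data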;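 also: signal is peak over basal fluorescence ratio across the kinetic read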
M4 PAM = human M4 muscarinic receptor positive allosteric modulators, primary screen, CHO-K1 cells, Fluo-8 calcium fluorescence; CHO-K1 hM4/Gqi5, ACh EC20; 0% = ACh EC20, 100% = maximal ACh; actives 0.4% (n = 360,000); activation, % at 3 µM; AID 624126, 2012;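 active = activation above its plate's cutoff, the mean activation of sample wells plus 3 SD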
Target sequence (P08173 whole entry, looked up): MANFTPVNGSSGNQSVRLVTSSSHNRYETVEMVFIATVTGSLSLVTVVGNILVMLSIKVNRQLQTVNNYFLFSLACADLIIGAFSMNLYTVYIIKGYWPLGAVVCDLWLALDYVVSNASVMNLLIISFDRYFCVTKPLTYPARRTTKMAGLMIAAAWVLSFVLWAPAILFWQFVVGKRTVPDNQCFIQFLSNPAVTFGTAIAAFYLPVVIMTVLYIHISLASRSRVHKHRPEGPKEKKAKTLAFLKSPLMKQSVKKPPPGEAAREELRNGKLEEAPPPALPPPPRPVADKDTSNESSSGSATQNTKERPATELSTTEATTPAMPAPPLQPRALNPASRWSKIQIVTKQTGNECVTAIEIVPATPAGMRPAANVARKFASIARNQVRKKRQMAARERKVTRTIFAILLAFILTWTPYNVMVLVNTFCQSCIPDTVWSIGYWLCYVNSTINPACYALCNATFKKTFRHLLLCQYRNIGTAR
CHRM5 antagonist = human M5 muscarinic receptor antagonists, primary screen, CHO cells, Fluo-8 calcium fluorescence; AID 624040, 2012; actives 0.59% (n = 360,000); inhibition, % at 3 µM; CHO-hM5 cells, ACh EC80;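 active = inhibition above a per-plate cutoff, the mean of that plate's test compounds plus 3 SD, cut at about 27% in these data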;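 also: 0% = acetylcholine EC80 with DMSO and 100% = DMSO without agonist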
M5 PAM = human M5 muscarinic receptor positive allosteric modulators, primary screen, CHO-K1 cells, Fluo-8 calcium fluorescence | Muscarinic acetylcholine receptor M5 (Homo sapiens), P08912 | CHO-K1 hM5, ACh EC20 PAM; 0% = ACh EC20, 100% = ACh EC100 | activation, % at 3 µM | actives 0.3% (n = 360,000);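 active = activation above the run cutoff, the mean activation of all test compounds plus 3 SD, cut at about 18% in these data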
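system = human M5 receptor in CHO-K1 cells | compound = one concentration, 3 µM final (nominal) | schedule = Post-acetylcholine fluorescence recording 140 s | signal = Fluo-8 calcium dye fluorescence, kinetic read | benchmarks = low control EC20 acetylcholine (0%), high control EC100 acetylcholine (100%) | repeats = singlicate, one well per test compound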
M4 ag = human M4 muscarinic receptor agonists, primary screen, CHO-K1 cells, Fluo-8 calcium fluorescence; Muscarinic acetylcholine receptor M4 (Homo sapiens), P08173; CHO-K1 hM4/Gqi5; vehicle 0%, full acetylcholine response 100%; activation, % at 3 µM; actives 0.14% (n = 360,000); AID 624127, 2012;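 active = activation above the run mean over all test wells plus 3 SD, cut at about 32% in these data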;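 also: peak over basal fluorescence ratio per well then scaled between controls; 0% = DMSO wells and 100% = acetylcholine at EC100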
M4 antag = human M4 muscarinic receptor antagonists, primary screen, CHO cells, Fluo-8 calcium fluorescence; CHO-hM4 cells, ACh EC80; inhibition, % at 3 µM; actives 0.73% (n = 360,000);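 active = inhibition above its plate's cutoff, the mean inhibition of sample wells plus 3 SD, cut at about 27% in these data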;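 also: 0% = acetylcholine EC80 with DMSO and 100% = DMSO without agonist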
* = called active by the depositor.

How did CN(c1ccccc1)S(=O)(=O)c1cccc(NC(=O)c2ccc(Cl)c([N+](=O)[O-])c2)c1 do in these assays?
CHRM5 agonist: 3; M4 PAM: -16; CHRM5 antagonist: 34*; M5 PAM: -38; M4 ag: 23; M4 antag: 33*

How did Cn1nccc1C(=O)Nc1cccc(S(=O)(=O)N2CCOCC2)c1 do in these assays?
CHRM5 agonist: -1; M4 PAM: 22*; CHRM5 antagonist: -2; M5 PAM: 2; M4 ag: 1; M4 antag: 8

What do the screens show for `CC1CCN(CCCCOc2ccc(C(C)(C)C)cc2)CC1`?
CHRM5 agonist: 0; M4 PAM: -20; CHRM5 antagonist: 8; M5 PAM: -11; M4 ag: 9; M4 antag: 30*

Results for CCN(CCn1cccn1)C(=O)CCc1nnc(-c2ccc3c(c2)OCO3)o1 ?
CHRM5 agonist: 0; M4 PAM: 9; CHRM5 antagonist: -6; M5 PAM: 22*; M4 ag: 0; M4 antag: 0

How did COc1ccc(N2C(=O)CSC23C(=O)N2c4c(cccc43)C(C)=CC2(C)C)cc1 (stereo unspecified) do in these assays?
CHRM5 agonist: -5; M4 PAM: -8; CHRM5 antagonist: -3; M5 PAM: 4; M4 ag: -2; M4 antag: 4

Results for CC(=O)Nc1ccc(NC(=O)CSc2nc3[nH]ncc3c(=O)n2-c2ccccc2)cc1 ?
CHRM5 agonist: 0; M4 PAM: 20*; CHRM5 antagonist: -5; M5 PAM: 10; M4 ag: -1; M4 antag: 7

What do the screens show for `C[C@@H]1CN([C@H](C)CO)C(=O)CCCn2nncc2CO[C@H]1CN(C)C(=O)c1ccccc1`?
CHRM5 agonist: 0; M4 PAM: 0; CHRM5 antagonist: -4; M5 PAM: 5; M4 ag: 0; M4 antag: -10

What do the screens show for `CC(C)[C@@H]1CC[C@@H](C)C[C@H]1OC(=O)C[n+]1cc(-c2ccc(Cl)cc2)n2c1CCCCC2`?
CHRM5 agonist: -19; M4 PAM: -51; CHRM5 antagonist: 77*; M5 PAM: -32; M4 ag: 1; M4 antag: 42*

Results for Cc1cc(C(=O)NCc2cccnc2)n(-c2ccccc2)n1 ?
CHRM5 agonist: 0; M4 PAM: -13; CHRM5 antagonist: -2; M5 PAM: -6; M4 ag: 1; M4 antag: 35*

How did COc1ccc2oc(C(=O)Nc3ccc(S(=O)(=O)N(C)C4CCN(C)CC4)cc3)c(C)c2c1 do in these assays?
CHRM5 agonist: -3; M4 PAM: -5; CHRM5 antagonist: -3; M5 PAM: 5; M4 ag: 6; M4 antag: 15

What do the screens show for `Cc1cccc(NC(=O)c2nc[nH]c2C(=O)N(C)Cc2ccccc2)c1`?
CHRM5 agonist: 0; M4 PAM: 8; CHRM5 antagonist: -1; M5 PAM: -5; M4 ag: 3; M4 antag: -4

How did Cc1c2c(nc3c(C(=O)NC4CC4)cnn13)CCCC2 do in these assays?
CHRM5 agonist: -7; M4 PAM: 3; CHRM5 antagonist: -4; M5 PAM: 6; M4 ag: -2; M4 antag: -1

Results for C/C(=N\NC(=O)Cc1ccc(Cl)cc1)c1cccc(NC(=O)c2cccnc2)c1 ?
CHRM5 agonist: 0; M4 PAM: -4; CHRM5 antagonist: 7; M5 PAM: 0; M4 ag: 2; M4 antag: 6

Results for Cc1csc(=O)n1CC(=O)Nc1ccc(Cl)c(Cl)c1 ?
CHRM5 agonist: 0; M4 PAM: -7; CHRM5 antagonist: 8; M5 PAM: -7; M4 ag: 3; M4 antag: 8

What do the screens show for `COc1ccccc1CNS(=O)(=O)c1cc(C(=O)N(C)Cc2cccnc2)c(Cl)cc1Cl`?
CHRM5 agonist: 1; M4 PAM: -3; CHRM5 antagonist: 1; M5 PAM: -1; M4 ag: 6; M4 antag: -2

What do the screens show for `COc1cccc(NC(=O)CN(C)CC(=O)NCc2ccco2)c1`?
CHRM5 agonist: -1; M4 PAM: 4; CHRM5 antagonist: 7; M5 PAM: -4; M4 ag: 1; M4 antag: 3

What do the screens show for `COc1ccc(-c2csc3nc(C)n(-n4cccc4)c(=O)c23)cc1`?
CHRM5 agonist: -3; M4 PAM: 3; CHRM5 antagonist: -4; M5 PAM: 10; M4 ag: -3; M4 antag: -1

What do the screens show for `CC1CCCCN1CC(=O)Nc1ccc(Oc2ccccc2)cc1` (stereo unspecified)?
CHRM5 agonist: -13; M4 PAM: -15; CHRM5 antagonist: -3; M5 PAM: -14; M4 ag: 2; M4 antag: 57*

What do the screens show for `C/C=C/C1=CC(=O)C[C@H](c2ccc3c(c2)OCO3)C1`?
CHRM5 agonist: 1; M4 PAM: 0; CHRM5 antagonist: 5; M5 PAM: -7; M4 ag: -1; M4 antag: -6

What do the screens show for `COc1cc(C2NC(=O)NC(O)(C(F)(F)F)C2C(=O)c2cccs2)ccc1O` (stereo unspecified)?
CHRM5 agonist: 0; M4 PAM: 0; CHRM5 antagonist: 4; M5 PAM: -1; M4 ag: 1; M4 antag: 7

How did CCCc1nc2ccc(C)cn2c1Cc1cccc(F)c1 do in these assays?
CHRM5 agonist: -8; M4 PAM: 2; CHRM5 antagonist: 1; M5 PAM: -7; M4 ag: 3; M4 antag: -8

How did Cc1occc1C(=O)NC(C)C(C)(C)C (stereo unspecified) do in these assays?
CHRM5 agonist: -1; M4 PAM: 15; CHRM5 antagonist: 10; M5 PAM: -3; M4 ag: 2; M4 antag: 29*

How did CCn1nnnc1SCC(=O)N1CCCCC1 do in these assays?
CHRM5 agonist: -5; M4 PAM: 7; CHRM5 antagonist: -6; M5 PAM: 15; M4 ag: 1; M4 antag: -5

What do the screens show for `COCCn1c(=O)[nH]c2cc(C(=O)NC(C)C)ccc2c1=O`?
CHRM5 agonist: -5; M4 PAM: 20*; CHRM5 antagonist: 1; M5 PAM: 24*; M4 ag: 0; M4 antag: -7

Results for CC1CCN(c2c(NCC3CCC(C(=O)N4CCCCC4)CC3)c(=O)c2=O)CC1 (stereo unspecified) ?
CHRM5 agonist: -1; M4 PAM: -9; CHRM5 antagonist: -1; M5 PAM: -12; M4 ag: 2; M4 antag: -1
